From paper PMC9299185 (Pest Management Science, 2021)
Where two headings read alike, the source gives them in different places.

How the values were obtained:
honey bee CYP9Q2 [1] = target: T1, honey bee CYP9Q2 (Apis mellifera, UniProt A0A7M7R6F2); test: Fluorescence-based BOMFC probe assay with recombinantly expressed CYP9Q2; type: biochemical; conditions: for Hill slope CYP9Q2: fungicides
T1 sequence (A0A7M7R6F2 1-532): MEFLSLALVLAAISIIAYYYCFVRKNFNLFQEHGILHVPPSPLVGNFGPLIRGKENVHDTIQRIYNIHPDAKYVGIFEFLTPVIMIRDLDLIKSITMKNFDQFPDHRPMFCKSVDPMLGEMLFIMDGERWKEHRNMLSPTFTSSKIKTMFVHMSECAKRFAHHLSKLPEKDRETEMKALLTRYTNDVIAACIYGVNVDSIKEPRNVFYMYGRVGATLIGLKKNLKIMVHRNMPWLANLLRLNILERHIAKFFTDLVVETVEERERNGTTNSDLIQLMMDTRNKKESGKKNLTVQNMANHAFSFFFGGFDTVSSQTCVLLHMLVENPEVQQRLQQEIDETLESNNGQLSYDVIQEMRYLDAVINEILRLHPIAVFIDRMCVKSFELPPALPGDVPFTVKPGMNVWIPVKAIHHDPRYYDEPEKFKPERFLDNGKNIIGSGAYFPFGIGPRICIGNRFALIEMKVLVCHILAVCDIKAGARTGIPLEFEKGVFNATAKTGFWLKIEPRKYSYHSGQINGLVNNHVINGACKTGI
T1 sequence (A0A8U1CY41 1-694 partner): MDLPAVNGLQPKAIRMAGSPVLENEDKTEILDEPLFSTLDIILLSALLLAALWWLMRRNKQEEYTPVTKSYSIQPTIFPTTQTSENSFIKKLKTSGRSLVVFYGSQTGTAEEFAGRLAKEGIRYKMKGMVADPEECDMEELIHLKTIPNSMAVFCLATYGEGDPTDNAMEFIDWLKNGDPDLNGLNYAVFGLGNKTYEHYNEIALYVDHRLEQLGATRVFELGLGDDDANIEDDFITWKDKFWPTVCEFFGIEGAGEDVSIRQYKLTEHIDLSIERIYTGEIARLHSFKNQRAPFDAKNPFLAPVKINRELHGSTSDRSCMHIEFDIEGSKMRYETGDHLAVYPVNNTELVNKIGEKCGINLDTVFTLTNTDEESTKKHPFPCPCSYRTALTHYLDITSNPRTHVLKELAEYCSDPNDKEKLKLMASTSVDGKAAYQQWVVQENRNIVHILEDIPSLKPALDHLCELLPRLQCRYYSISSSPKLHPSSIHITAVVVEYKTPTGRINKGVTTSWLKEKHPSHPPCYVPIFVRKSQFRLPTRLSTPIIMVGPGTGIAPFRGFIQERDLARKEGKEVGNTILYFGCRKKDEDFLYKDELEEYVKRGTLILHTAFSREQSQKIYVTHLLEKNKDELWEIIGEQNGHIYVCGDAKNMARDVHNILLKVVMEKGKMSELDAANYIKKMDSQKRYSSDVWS

honey bee CYP9Q3 [2] = target: T2, honey bee CYP9Q3 (Apis mellifera, UniProt A0A7M7LMV1); test: Fluorescence-based BOMFC probe assay with recombinantly expressed CYP9Q3; type: biochemical; conditions: for Hill slope CYP9Q3: fungicides
T2 sequence (A0A7M7LMV1 1-517): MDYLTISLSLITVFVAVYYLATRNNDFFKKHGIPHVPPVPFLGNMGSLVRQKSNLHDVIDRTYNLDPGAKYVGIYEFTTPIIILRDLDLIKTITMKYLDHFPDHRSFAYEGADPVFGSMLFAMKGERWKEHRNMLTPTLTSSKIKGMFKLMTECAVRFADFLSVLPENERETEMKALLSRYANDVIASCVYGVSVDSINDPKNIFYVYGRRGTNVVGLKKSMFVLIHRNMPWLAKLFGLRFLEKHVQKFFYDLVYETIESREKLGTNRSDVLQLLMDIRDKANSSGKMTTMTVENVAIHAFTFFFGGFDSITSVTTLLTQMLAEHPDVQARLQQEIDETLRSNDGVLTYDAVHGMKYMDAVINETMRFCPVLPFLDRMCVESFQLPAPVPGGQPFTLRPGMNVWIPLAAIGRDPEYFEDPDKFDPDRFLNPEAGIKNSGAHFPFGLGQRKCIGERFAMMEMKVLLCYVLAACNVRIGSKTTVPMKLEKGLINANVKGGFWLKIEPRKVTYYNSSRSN
T2 sequence (A0A8U1CY41 1-694 partner): T1 sequence (A0A8U1CY41 1-694 partner)

[3] = test system: Drosophila melanogaster Empty × Hsp70 (reference control strain); test: Drosophila diet overlay bioassay, control strain; type: in vivo; conditions: Empty × Hsp70 adults
Procedure, shortened: (§1)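 F1 adults came from crossing UAS strains carrying honey bee CYP9Q2 or CYP9Q3, or a control strain lacking the transgene, with a GAL4-Hsp70 driver. Flies were heat-shocked at 37 °C three times for 30 min the day before, then again just before testing. The test compound in acetone was diluted 1:2 in water with 0.1% (w/v) Triton X-100 and spread over artificial diet. Mortality was scored at 48 h. Values came from probit analysis; resistance ratio = transgenic LD50 / control LD50.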

[4] = test system: Apis mellifera worker bees; conditions: honey bee, reported value; cited from earlier work
honey bee CYP6AQ1 = target: T3, honey bee CYP6AQ1 (Apis mellifera, UniProt F1DPP0); test: Fluorescence-based BOMFC probe assay with recombinantly expressed CYP6AQ1; type: biochemical; conditions: for inhibition of CYP6AQ1-mediated BOMFC metabolism: 100 μM
T3 sequence (F1DPP0 1-514): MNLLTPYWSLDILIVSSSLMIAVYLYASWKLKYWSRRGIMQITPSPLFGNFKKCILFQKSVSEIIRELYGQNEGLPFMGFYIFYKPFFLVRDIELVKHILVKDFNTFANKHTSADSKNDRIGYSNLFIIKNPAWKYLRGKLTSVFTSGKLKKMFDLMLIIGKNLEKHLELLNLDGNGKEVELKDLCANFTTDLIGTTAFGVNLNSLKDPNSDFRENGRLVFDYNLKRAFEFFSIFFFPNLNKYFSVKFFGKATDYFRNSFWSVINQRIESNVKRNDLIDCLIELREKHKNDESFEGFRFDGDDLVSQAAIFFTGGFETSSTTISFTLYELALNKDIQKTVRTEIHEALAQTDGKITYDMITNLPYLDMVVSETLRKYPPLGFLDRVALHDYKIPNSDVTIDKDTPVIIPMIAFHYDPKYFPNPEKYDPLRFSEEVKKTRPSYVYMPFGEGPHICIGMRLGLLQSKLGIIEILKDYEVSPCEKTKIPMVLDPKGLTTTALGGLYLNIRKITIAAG
T3 sequence (A0A8U1CY41 1-694 partner): T1 sequence (A0A8U1CY41 1-694 partner)

[5] = test system: transgenic Drosophila melanogaster CYP9Q3 × Hsp70; test: Drosophila diet overlay bioassay, strain expressing honey bee CYP9Q3; type: in vivo; conditions: for LD50 48 h: CYP9Q3 × Hsp70 adults, diet overlay; for RR (resistance ratio): LD50 of CYP9Q3 × Hsp70 divided by LD50 of Empty × Hsp70; for Slope: probit analysis, CYP9Q3 × Hsp70
Procedure, shortened: as §1

[6] = test system: transgenic Drosophila melanogaster CYP9Q2 × Hsp70; test: Drosophila diet overlay bioassay, strain expressing honey bee CYP9Q2; type: in vivo; conditions: for LD50 48 h: CYP9Q2 × Hsp70 adults, diet overlay; for RR (resistance ratio): LD50 of CYP9Q2 × Hsp70 divided by LD50 of Empty × Hsp70; for Slope: probit analysis, CYP9Q2 × Hsp70
Procedure, shortened: as §1

[7] = Honey bee acute contact toxicity and synergism study; type: in vivo, Apis mellifera; conditions: female, Apis mellifera (honey bee), in vivo, topical, honey bee mortality
Procedure, shortened: (§2)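 OECD 214 acute contact test, modified for the synergist. Mixed-age workers came from the honey super of three queen-right colonies untreated for at least 6 months. Propiconazole was applied at 10 μg/bee. Controls received acetone or propiconazole alone. Mortality was scored at 48 h. Groups were compared by unpaired t-test (P < 0.01), with SEM shown.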

[8] = test system: Apis mellifera worker bees; test: as above; type: in vivo; conditions: for effect of propiconazole pretreatment on acute contact toxicity: 10 μg/bee propiconazole 1 h prior to insecticide application
Procedure, shortened: as §2

honey bee CYP9Q3 [9] = target: T2, honey bee CYP9Q3; conditions: BOMFC probe, ref Haas et al. (2021)[33], cited from earlier work
honey bee CYP9Q2 [10] = target: T1, honey bee CYP9Q2; conditions: BOMFC probe, ref Haas et al. (2021)[33], cited from earlier work
[11] = IC50 CYP9Q2, fungicides, BOMFC probe
[12] = IC50 CYP9Q3, fungicides, BOMFC probe
[13] = IC50 CYP9Q2, diamides, BOMFC probe 15 μM
[14] = IC50 CYP9Q3, diamides, BOMFC probe 6.5 μM
[15] = highest concentration tested, 100 μM

O=C(Nc1ccccc1-c1ccc(Cl)cc1)c1cccnc1Cl [Boscalid, boscalid]
IC50 (honey bee CYP9Q2 [1]; [11]): > 10000 nM
IC50 (honey bee CYP9Q3 [2]; [12]): 4130 nM
Hill slope CYP9Q3 (honey bee CYP9Q3 [2]; BOMFC probe): −1.05

CNC(=O)c1cc(Cl)cc(C)c1NC(=O)c1cc(Br)nn1-c1ncccc1Cl [Chlorantraniliprole]
LD50 48 h [3]: 22.2 ppm
LD50 [4]: > 4 μg/bee
IC50 (honey bee CYP6AQ1): > 100000 nM
inhibition of CYP6AQ1-mediated BOMFC metabolism (honey bee CYP6AQ1): not inhibited
LD50 48 h [5]: 155 ppm
RR (resistance ratio) [5]: 6.99
Slope [5]: 2.86
LD50 48 h [6]: 96.2 ppm
RR (resistance ratio) [6]: 4.34
Slope [6]: 1.74
IC50 (honey bee CYP9Q2 [1]; [13]): 93400 nM
mortality at 48 h ([7]; 0.2 μg/bee, topical 0.2 μg/bee CPR alone, 48 h): 3.6%
mortality at 48 h ([7]; 2 μg/bee, topical 2 μg/bee CPR alone, 48 h, ± SEM, n = 3): 12%
mortality at 48 h ([7]; topical application of 2 μg/bee and 0.2 μg/bee CPR alone): < 15%
effect of propiconazole pretreatment on acute contact toxicity [8]: significantly increased
IC50 (honey bee CYP9Q3 [2]; [14]): 17400 nM

N#Cc1c(Cl)c(Cl)c(Cl)c(C#N)c1Cl [Chlorothalonil, chlorothalonil]
IC50 (honey bee CYP9Q2 [1]; [11]): > 10000 nM
IC50 (honey bee CYP9Q3 [2]; [12]): > 10000 nM

Cc1cc(C2CC2)nc(Nc2ccccc2)n1 [Cyprodinil]
IC50 (honey bee CYP9Q2 [1]; [11]): > 10000 nM
IC50 (honey bee CYP9Q3 [2]; [12]): > 10000 nM

CC1COC(Cn2cncn2)(c2ccc(Oc3ccc(Cl)cc3)cc2Cl)O1 (centres unmarked) [Difenoconazole, difenoconazole]
IC50 (honey bee CYP9Q2 [1]; [11]): 33 nM
IC50 (honey bee CYP9Q2 [1]; IC50 CYP9Q2, lowest IC50 value): ~30 nM
Hill slope CYP9Q2 (honey bee CYP9Q2 [1]; BOMFC probe): −0.81
IC50 (honey bee CYP9Q3 [2]; [12]): 32 nM
IC50 (honey bee CYP9Q3 [2]; IC50 CYP9Q3, lowest IC50 value): ~30 nM
Hill slope CYP9Q3 (honey bee CYP9Q3 [2]; BOMFC probe): −1.02

N#CC(CCc1ccc(Cl)cc1)(Cn1cncn1)c1ccccc1 (centres unmarked) [Fenbuconazole, fenbuconazole]
IC50 (honey bee CYP9Q2 [1]; [11]): 41 nM
Hill slope CYP9Q2 (honey bee CYP9Q2 [1]; BOMFC probe): −0.67
IC50 (honey bee CYP9Q3 [2]; [12]): 58 nM
Hill slope CYP9Q3 (honey bee CYP9Q3 [2]; BOMFC probe): −0.86

Cc1cc(C(F)(C(F)(F)F)C(F)(F)F)ccc1NC(=O)c1cccc(I)c1C(=O)NC(C)(C)CS(C)(=O)=O [Flubendiamide, flubendiamide]
LD50 48 h [3]: 147 ppm
IC50 (honey bee CYP6AQ1): > 100000 nM
inhibition of CYP6AQ1-mediated BOMFC metabolism (honey bee CYP6AQ1): did not show any obvious interaction
LD50 48 h [5]: 179 ppm
RR (resistance ratio) [5]: 1.23
Slope [5]: 6.97
LD50 48 h [6]: 253 ppm
RR (resistance ratio) [6]: 1.73
Slope [6]: 4.62
IC50 (honey bee CYP9Q2 [1]; [13]): > 100000 nM
interaction with BOMFC metabolism by CYP9Q2 (honey bee CYP9Q2 [1]; [15]): did not show any obvious interaction
mortality at 48 h ([7]; 100 μg/bee, FLB doses of 100 μg/bee, acute contact): < 5%
effect of propiconazole pretreatment on acute contact toxicity [8]: not influenced
IC50 (honey bee CYP9Q3 [2]; [14]): > 100000 nM
interaction with BOMFC metabolism by CYP9Q3 (honey bee CYP9Q3 [2]; [15]): did not show any obvious interaction

CC(C)NC(=O)N1CC(=O)N(c2cc(Cl)cc(Cl)c2)C1=O [Iprodione, iprodione]
IC50 (honey bee CYP9Q2 [1]; [11]): > 10000 nM
IC50 (honey bee CYP9Q3 [2]; [12]): > 10000 nM

CC1(C)CCC(Cc2ccc(Cl)cc2)C1(O)Cn1cncn1 (centres unmarked) [Metconazole, metconazole]
IC50 (honey bee CYP9Q2 [1]; [11]): 33 nM
Hill slope CYP9Q2 (honey bee CYP9Q2 [1]; BOMFC probe): −0.6
IC50 (honey bee CYP9Q3 [2]; [12]): 57 nM
Hill slope CYP9Q3 (honey bee CYP9Q3 [2]; BOMFC probe): −1.03

CCCC1COC(Cn2cncn2)(c2ccc(Cl)cc2Cl)O1 (centres unmarked) [Propiconazole, propiconazole]
Hill slope CYP9Q3 (honey bee CYP9Q3 [9]): −1.10
IC50 (honey bee CYP9Q3 [9]; read-out: IC50 CYP9Q3): 72 nM
effect on control bees ([8]; propiconazole only, 10 μg/bee, test period 48 h): remained unaffected
Hill slope CYP9Q2 (honey bee CYP9Q2 [10]): −0.88
IC50 (honey bee CYP9Q2 [10]; read-out: IC50 CYP9Q2): 151 nM

COC(=O)N(OC)c1ccccc1COc1ccn(-c2ccc(Cl)cc2)n1 [Pyraclostrobin, pyraclostrobin]
IC50 (honey bee CYP9Q2 [1]; [11]): > 10000 nM
IC50 (honey bee CYP9Q3 [2]; [12]): 7840 nM
Hill slope CYP9Q3 (honey bee CYP9Q3 [2]; BOMFC probe): −0.56
